The results in this text go back to ChEMBL document CHEMBL3400107, “Synthesis, structure-activity relationships, and anticonvulsant activities of 2-amino-4H-pyrido[3,2-e][1,3]thiazin-4-one derivatives as orally active AMPA receptor antagonists” (Bioorg Med Chem, 2015).

The IC50 is the concentration at which inhibition is half-maximal. Low values mean inhibition by little substance, high ones a need for much substance. In general, ED50 refers to the dose at which the effect has come halfway, by size or by number of responders. In general, inhibition refers to the percentage by which the read-out fell short of the control. As usually defined, the AUC(0-inf) is total exposure, with the tail of the curve extrapolated. High values mean high exposure, low ones low exposure. In general, clearance refers to the rate of elimination divided by the concentration. As a reminder, the half-life is the time needed for the level to fall by half in the phase considered. Low readings indicate rapid decline, high ones slow decline. A word on the Cmax: it is the peak of the concentration-time curve. As usually defined, the Tmax is the time at which the peak concentration occurs. As a reminder, the bioavailability is dose-corrected exposure relative to a reference, in per cent.

The subject of data set [1] is Neuron. Nature of the data set: Inhibition of kainate-induced neurotoxicity in primary rat hippocampal neurons after 24 hrs by LDH assay. It counts as functional, cell-based. Put shortly:
(§1)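 Hippocampal cultures from embryonic day 18–20 Wistar rats, used after 8 or 9 days in vitro. Compounds added together with 300 µM kainate. Neuronal injury measured 24 h later as LDH release into the medium. Values are IC50 (concentration for 50% inhibition) or percent inhibition at 10 µM.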

The test system of the next data set is Mus musculus. Kind of data set: Anticonvulsant activity in po dosed ICR mouse assessed as protection from maximal electroshock-induced seizure measured after 60 mins post dose. It counts as functional. To be noted: 1 h. Put shortly:
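Compounds given orally to mice; 60 min later corneal electroshock applied (50 mA, 0.2 s, 50 Hz). Protection scored as absence of tonic extension. ED50 calculated by probit method, with 95% confidence intervals.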
A general note: Protection in the maximal electroshock model is a classic sign of anticonvulsant action.

The subject of data set [2] is Neuron. Nature of the data set: Inhibition of kainate-induced neurotoxicity in primary rat hippocampal neurons at 10 uM after 24 hrs by LDH assay. Format: functional. Put shortly: as §1
Data set [3] is described as follows: AUC(infinity) in rat at 1 mg/kg, iv. Details: time infinity, dose 1 mg/kg, route intravenous. It counts as ADME, organism-based. Conditions: plasma.
Data set [4] is described as follows: AUC(infinity) in rat at 1 mg/kg, po. Format: ADME, organism-based. Details: time infinity, dose 1 mg/kg, route oral. To be noted: plasma.
A short description of data set [5]: Total clearance in rat at 1 mg/kg, iv. To be noted: in vivo. It counts as ADME, organism-based. Set-up: dose 1 mg/kg, route intravenous.
Data set [6] can be described thus: Volume of distribution at steady state in rat at 1 mg/kg, iv. Format: ADME, organism-based. Set-up: dose 1 mg/kg, route intravenous. Conditions: in vivo, read-out: Vdss.
Data set [7] can be described thus: Half life in rat at 1 mg/kg, iv. It counts as ADME, organism-based. Set-up: dose 1 mg/kg, route intravenous. Conditions: in vivo.
Data set [8] is described as follows: Half life in rat at 1 mg/kg, po. It counts as ADME, organism-based. Details: dose 1 mg/kg, route oral. To be noted: in vivo.
Data set [9] can be described thus: Cmax in rat at 1 mg/kg, po. It counts as ADME, organism-based. Details: dose 1 mg/kg, route oral. To be noted: in vivo.
A short description of data set [10]: Tmax in rat at 1 mg/kg, po. Conditions: in vivo. It counts as ADME, organism-based. Set-up: dose 1 mg/kg, route oral.
Data set [11] in a line: Oral bioavailability in rat at 1 mg/kg. Format: ADME, organism-based. To be noted: in vivo.

Some results are limits rather than exact numbers.

Compound `CN(c1ccc(F)cc1)c1nc(=O)c2cccnc2s1` returned an IC50 in the data set with Neuron [1] of 7200 nM. In the data set with Mus musculus, the ED50 was 15.3 mg/kg.
`CN(c1ccc(Cl)cc1)c1nc(=O)c2ccncc2s1` returned an inhibition at 10 µM in the data set on Neuron [2] of 4%.
As to `Cc1ccc(N(C)c2nc(=O)c3cccnc3s2)cc1`, it took 10000 nM to reach half-maximal inhibition with Neuron [1] (IC50).
Still for that read-out and setting: the same measure for `CCN(c1ccc2c(c1)OCCO2)c1nc(=O)c2cccnc2s1`: 600 nM.
`CN(c1ccc(Cl)cc1)c1nc(=O)c2cccnc2s1` returned an IC50 in the data set on Neuron [1] of 2000 nM. Besides, the ED50 in the data set on Mus musculus was found to be 7.4 mg/kg. Also, the AUC(0-inf) in [3] is 542 ng·h/mL; in data set [4] it was 472 ng·h/mL. In [5], this compound gave a clearance of 30.8 mL/min/kg. Further, the Vd in [6] came to 1.18 L/kg. Also, the results for the half-life in data set [7] and in data set [8] were 26.4 min and 34.8 min, respectively. In data set [9], this compound had a Cmax of 425 ng/mL. Besides, the Tmax in data set [10] amounted to 15 min. In [11], this compound registered a bioavailability of 87.1%.
On to `CN(c1ccc(N)cc1)c1nc(=O)c2cccnc2s1`, for which at 10 µM the inhibition in the data set with Neuron [2] was 19%.
`CN(c1ccc(Cl)cc1)c1nc(=O)c2ccccc2s1`: in the data set on Neuron [1], half-maximal inhibition (IC50) required 6500 nM.
`CN(c1ccc(OC(F)(F)F)cc1)c1nc(=O)c2cccnc2s1` registered a 50% inhibitory concentration (IC50) in the data set with Neuron [1] of 2100 nM. For the same compound, in the data set on Mus musculus, the ED50 was 25.2 mg/kg.
Turning to `CCN(c1ccc(OC)cc1)c1nc(=O)c2cccnc2s1`, 2800 nM corresponded to half-maximal inhibition in the data set with Neuron [1] (IC50).
`CN(c1cccnc1)c1nc(=O)c2cccnc2s1` registered an inhibition at 10 µM in the data set with Neuron [2] of 18%.
Same read-out and setting: next, `CN(c1ccc(C2CCCCC2)cc1)c1nc(=O)c2cccnc2s1`: 29%; `CN(c1ccsc1)c1nc(=O)c2cccnc2s1`: 28%; `CCN(c1ccc(OC)c(OC)c1)c1nc(=O)c2cccnc2s1`: 25%.
On to `CN(c1ccc(Cl)cc1)c1nc(=O)c2ccccc2o1`, for which testing at 10 µM with Neuron [2] gave an inhibition of 28%.
Still for that read-out and setting: next, `Cc1ccc2c(=O)nc(N(C)c3ccc(Cl)cc3)sc2n1`: 0%.
The compound `CN(c1ccc(Br)cc1)c1nc(=O)c2cccnc2s1` displayed an IC50 in the data set with Neuron [1] of 1000 nM. Further, the ED50 with Mus musculus was found to be 23.1 mg/kg.
On to `CN(c1ccc(C(F)(F)F)cc1)c1nc(=O)c2cccnc2s1`, for which the IC50 with Neuron [1] amounted to 2000 nM.
The same measure, in the same setting: the same measure for `COc1ccc(N(C)c2nc(=O)c3cccnc3s2)cc1`: 3400 nM.
`Cc1ccccc1N(C)c1nc(=O)c2cccnc2s1` gave an inhibition at 10 µM with Neuron [2] of 4%.
`CN(c1ccc(Cl)cc1)c1nc(=O)c2sccc2s1` yielded an IC50 with Neuron [1] of 5400 nM.
Turning to `CN(c1ccccc1)c1nc(=O)c2cccnc2s1`, 10 µM produced 43% inhibition in the data set with Neuron [2].
Same read-out and setting: next, `CN(c1ccc(Cl)cc1)c1nc(=O)c2cnccc2s1`: 2%.
As to `Cl.O=c1[nH]c2cc(-n3ccnc3)c([N+](=O)[O-])cc2[nH]c1=O`, the ED50 with Mus musculus is greater than 100 mg/kg.
Turning to `CN(c1ccc([N+](=O)[O-])cc1)c1nc(=O)c2cccnc2s1`, the inhibition at 10 µM in the data set with Neuron [2] was 38%.
On the same count and under the same terms, next, `CCOC(=O)c1ccc(N(C)c2nc(=O)c3cccnc3s2)cc1`: 29%; `CN(c1ccc(C(=O)O)cc1)c1nc(=O)c2cccnc2s1`: 0%.
The compound `C=CCN(c1ccc(C)cc1)c1nc(=O)c2cccnc2s1` returned an IC50 in the data set on Neuron [1] of 9000 nM.
`CN(c1ccc2c(c1)CCC2)c1nc(=O)c2cccnc2s1` displayed an IC50 with Neuron [1] of 1300 nM.
`CN(c1nc(=O)c2cccnc2s1)C1CCCCC1`: the inhibition at 10 µM in the data set on Neuron [2] is 16%.
As for `CN(Cc1ccccc1)c1nc(=O)c2cccnc2s1`, 10 µM produced 0% inhibition in the data set with Neuron [2].
In the data set on Neuron [1], `CCN(c1ccc2c(c1)OCO2)c1nc(=O)c2cccnc2s1` displayed an IC50 of 400 nM. In addition, the ED50 in the data set on Mus musculus worked out at 38.9 mg/kg.
With `CC(=O)N1N=C(c2ccc(N)cc2)c2cc3c(cc2C[C@H]1C)OCO3` [TALAMPANEL], the IC50 in the data set on Neuron [1] was determined as 6000 nM. In addition, the ED50 in the data set on Mus musculus is 4.2 mg/kg.
Take `CCN(c1cccc(OC)c1)c1nc(=O)c2cccnc2s1`: the IC50 in the data set on Neuron [1] worked out at 3800 nM.
In the data set on Neuron [1], `CN(c1ccc2sccc2c1)c1nc(=O)c2cccnc2s1` had an IC50 of 400 nM.
